Measured values from ChEMBL document CHEMBL1131287, “Design, synthesis, and biological activities of potent and selective somatostatin analogues incorporating novel peptoid residues” (J Med Chem, 1998).
Square brackets hold non-standard residues; d marks the D form. Peptide text beside a SMILES is read from it.

What was measured:
Format in all cases: cell-based
[1] = target: T1, Somatostatin receptor type 1 (Homo sapiens, UniProt P30872); test: In vitro inhibition of radioligand binding to human somatostatin receptor (hsst1) expressed in hSF6 cells.
T1 sequence (P30872 whole entry): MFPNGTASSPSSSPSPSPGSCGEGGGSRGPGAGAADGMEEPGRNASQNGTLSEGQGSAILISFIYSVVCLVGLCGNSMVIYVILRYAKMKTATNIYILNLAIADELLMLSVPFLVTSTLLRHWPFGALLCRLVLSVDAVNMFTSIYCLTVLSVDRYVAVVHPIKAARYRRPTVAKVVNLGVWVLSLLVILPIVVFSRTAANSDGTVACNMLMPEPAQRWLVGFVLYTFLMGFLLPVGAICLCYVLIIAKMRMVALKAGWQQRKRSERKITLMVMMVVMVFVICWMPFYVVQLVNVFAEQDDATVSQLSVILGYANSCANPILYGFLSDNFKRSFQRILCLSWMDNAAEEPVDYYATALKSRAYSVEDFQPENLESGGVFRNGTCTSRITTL
How it was run: (§1)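 Competition binding on cell or membrane homogenates in 10 mM HEPES pH 7.5 with 0.5% BSA, 5 mM MgCl2 and 5 μg/mL bacitracin, 1 h at room temperature. Nonspecific binding with 1 μM SRIF14. Gamma counting, triplicates, nonlinear regression, reported as pKD.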

[2] = target: T2, Somatostatin receptor type 5 (Homo sapiens, UniProt P35346); test: In vitro inhibition of radioligand binding to human Somatostatin receptor type 5 expressed in CCL-39 cells.; how it was run: as §1
T2 sequence (P35346 whole entry): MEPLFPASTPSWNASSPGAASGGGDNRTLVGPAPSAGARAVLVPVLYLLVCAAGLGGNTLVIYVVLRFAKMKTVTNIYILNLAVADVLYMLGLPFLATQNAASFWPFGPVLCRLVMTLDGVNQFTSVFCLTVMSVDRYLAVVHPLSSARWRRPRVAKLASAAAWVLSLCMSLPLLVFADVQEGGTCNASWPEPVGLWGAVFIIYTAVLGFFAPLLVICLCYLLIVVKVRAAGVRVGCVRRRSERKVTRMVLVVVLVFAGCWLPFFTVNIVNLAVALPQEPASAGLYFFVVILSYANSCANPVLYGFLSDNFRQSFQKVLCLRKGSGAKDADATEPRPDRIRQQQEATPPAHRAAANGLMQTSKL

[3] = target: T1, Somatostatin receptor type 1; test: In vitro inhibition of radioligand binding to human somatostatin receptor (hsst1) expressed in CHO-K1 cells.
How it was run: (§2)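 Membranes from CHO-K1 clones stably expressing the hsst subtype (pCMV, G418-selected), washed in 50 mM Tris-HCl. Stopped by PEI-treated GF/C filtration. Specific binding was defined against 1000 nM SRIF-14.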

[4] = target: T3, Somatostatin receptor type 4 (Homo sapiens, UniProt P31391); test: In vitro inhibition of radioligand binding to human somatostatin receptor (hsst4) expressed in CHO cells.; how it was run: as §1
T3 sequence (P31391 whole entry): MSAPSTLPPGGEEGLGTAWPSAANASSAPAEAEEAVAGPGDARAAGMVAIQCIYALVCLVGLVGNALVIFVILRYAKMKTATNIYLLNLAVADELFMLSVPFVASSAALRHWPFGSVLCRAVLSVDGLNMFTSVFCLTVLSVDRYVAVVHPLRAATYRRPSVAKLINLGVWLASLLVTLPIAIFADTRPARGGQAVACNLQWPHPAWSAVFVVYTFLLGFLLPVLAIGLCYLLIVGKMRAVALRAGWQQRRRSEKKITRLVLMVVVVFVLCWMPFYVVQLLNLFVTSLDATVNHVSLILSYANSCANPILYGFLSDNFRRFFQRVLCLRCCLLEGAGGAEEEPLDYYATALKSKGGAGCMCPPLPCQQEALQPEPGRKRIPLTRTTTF

[5] = target: T2, Somatostatin receptor type 5; test: In vitro inhibition of radioligand binding to human Somatostatin receptor type 5 expressed in CHO-K1 cells.; how it was run: as §2
[6] = target: T4, Somatostatin receptor type 2 (Homo sapiens, UniProt P30874); test: In vitro inhibition of radioligand binding to human somatostatin receptor (hsst2) expressed in CHO cells.; how it was run: as §1
T4 sequence (P30874 whole entry): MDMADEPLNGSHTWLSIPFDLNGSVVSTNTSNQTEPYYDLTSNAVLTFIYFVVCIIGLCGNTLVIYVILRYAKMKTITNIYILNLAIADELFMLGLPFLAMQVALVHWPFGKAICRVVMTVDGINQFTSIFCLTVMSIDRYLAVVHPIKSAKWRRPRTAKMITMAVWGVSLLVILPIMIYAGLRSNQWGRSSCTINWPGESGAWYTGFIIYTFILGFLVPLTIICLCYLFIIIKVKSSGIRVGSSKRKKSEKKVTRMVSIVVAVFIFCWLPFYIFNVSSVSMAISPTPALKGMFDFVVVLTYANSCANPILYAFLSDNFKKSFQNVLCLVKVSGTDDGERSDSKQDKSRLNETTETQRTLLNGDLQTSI

[7] = target: T5, Somatostatin receptor type 3 (Homo sapiens, UniProt P32745); test: In vitro inhibition of radioligand binding to human somatostatin receptor (hsst3) expressed in CHO cells.; how it was run: as §1
T5 sequence (P32745 whole entry): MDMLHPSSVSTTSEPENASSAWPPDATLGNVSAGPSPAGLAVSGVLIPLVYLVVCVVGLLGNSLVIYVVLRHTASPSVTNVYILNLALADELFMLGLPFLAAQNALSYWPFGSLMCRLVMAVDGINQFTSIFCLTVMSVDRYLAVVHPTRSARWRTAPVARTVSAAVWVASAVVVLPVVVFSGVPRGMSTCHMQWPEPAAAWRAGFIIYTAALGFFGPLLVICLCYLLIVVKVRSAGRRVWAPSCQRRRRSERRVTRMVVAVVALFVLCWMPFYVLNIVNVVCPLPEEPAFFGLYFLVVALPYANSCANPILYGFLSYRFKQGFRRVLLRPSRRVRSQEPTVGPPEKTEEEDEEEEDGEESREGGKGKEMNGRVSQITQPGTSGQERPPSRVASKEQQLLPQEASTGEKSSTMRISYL

[8] = target: T3, Somatostatin receptor type 4; test: In vitro inhibition of radioligand binding to human somatostatin receptor (hsst4) expressed in CHO-K1 cells.; how it was run: as §2
[9] = target: T5, Somatostatin receptor type 3; test: In vitro inhibition of radioligand binding to human somatostatin receptor (hsst3) expressed in CHO-K1 cells.; how it was run: as §2
[10] = target: T4, Somatostatin receptor type 2; test: In vitro inhibition of radioligand binding to human somatostatin receptor (hsst2) expressed in CHO-K1 cells.
How it was run: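 hsst2 stably expressed in CHO-K1 cells; washed membranes were used. Radioligand was 0.05 nM [125I]MK-678, incubated 90 min at 25 °C in 50 mM HEPES pH 7.4 buffer with BSA, MgCl2 and protease inhibitors. Filtered on PEI-soaked GF/C filters. Specific binding was defined against 1000 nM MK-678.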

Kd [1] [nM]	Kd ([2]; ccl-39) [nM]	Ki ([3]; cho-k1) [nM]	Kd ([4]; cho) [nM]	Ki ([5]; cho-k1) [nM]	Kd ([6]; cho) [nM]	Kd ([7]; cho) [nM]	Ki ([8]; cho-k1) [nM]	Ki ([9]; cho-k1) [nM]	Ki ([10]; cho-k1) [nM]	Kd [2] [nM]	Ki [3] [nM]	Kd [4] [nM]	Ki [5] [nM]	Kd [6] [nM]	Kd [7] [nM]	Ki [8] [nM]	Ki [9] [nM]	Ki [10] [nM]	Structure (SMILES)
3550	288	> 1000	4170	33.5	2.04	407	> 1000	425	2.33										C[C@H](c1ccccc1)N1CC(=O)N[C@@H](Cc2ccccc2)C(=O)N[C@H](Cc2c[nH]c3ccccc23)C(=O)N[C@@H](CCCCN)C(=O)N[C@@H]([C@@H](C)O)C(=O)N[C@@H](Cc2ccccc2)C1=O
7080	69	> 1000	4680	101	2.95	282	> 1000	253	6.98										C[C@@H](O)[C@@H]1NC(=O)[C@H](CCCCN)NC(=O)[C@@H](Cc2c[nH]c3ccccc23)NC(=O)[C@H](Cc2ccccc2)NC(=O)CN(Cc2ccccc2)C(=O)[C@H](Cc2ccccc2)NC1=O
13200	115	> 1000	2630	87	6.17	339	987	797	29.5										C[C@@H](O)[C@@H]1NC(=O)[C@H](CCCCN)NC(=O)[C@@H](Cc2c[nH]c3ccccc23)NC(=O)[C@H](Cc2ccccc2)NC(=O)CN([C@@H](C)c2ccccc2)C(=O)[C@H](Cc2ccccc2)NC1=O
4570										7.6	> 1000	8910	25	0.76	525	> 1000	129	5.1	C[C@@H](O)[C@@H]1NC(=O)[C@H](CCCCN)NC(=O)[C@@H](Cc2c[nH]c3ccccc23)NC(=O)[C@H](Cc2ccccc2)NC(=O)[C@@H]2CCCN2C(=O)[C@H](Cc2ccccc2)NC1=O (cyclo(PF[dW]KTF))
